In ChEMBL document CHEMBL4049440, “First Dual Inhibitors of Steroid Sulfatase (STS) and 17β-Hydroxysteroid Dehydrogenase Type 1 (17β-HSD1): Designed Multiple Ligands as Novel Potential Therapeutics for Estrogen-Dependent Diseases” (J Med Chem, 2017) one finds inhibition and Activity data, which are given here for one molecule.

Broadly, the inhibition is how much of the control response was suppressed.

Each structure is given as a SMILES string. Some results are limits rather than exact numbers.

In series [1] the target is T1, 17-beta-hydroxysteroid dehydrogenase type 1 (Homo sapiens) (UniProt P14061).
T1 sequence (whole entry): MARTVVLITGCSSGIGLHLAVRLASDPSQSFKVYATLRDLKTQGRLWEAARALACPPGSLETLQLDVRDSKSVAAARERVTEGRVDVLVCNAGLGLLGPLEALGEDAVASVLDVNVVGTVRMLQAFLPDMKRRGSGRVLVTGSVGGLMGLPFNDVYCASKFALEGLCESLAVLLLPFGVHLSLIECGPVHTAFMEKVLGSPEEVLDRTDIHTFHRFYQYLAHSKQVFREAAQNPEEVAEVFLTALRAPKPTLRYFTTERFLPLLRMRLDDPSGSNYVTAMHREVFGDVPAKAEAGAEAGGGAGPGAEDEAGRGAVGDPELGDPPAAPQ
As to the kind of experiment: Inhibition of 17beta-HSD1 in human T47D cells at 1 uM preincubated for 1 hr followed by addition of [3H]-E1/E1 as substrate measured after 30 mins by HPLC based radio-detection method. It counts as cell-based.

The test system of series [2] is T47D. Description: Antiproliferative activity against E1S/E1-stimulated human T47D cells assessed as cell viability at 50 to 200 nM measured after 7 days after MTT assay relative to control. It counts as functional.
Series [3] concerns the target T2, Steryl-sulfatase (Homo sapiens) (UniProt P08842).
T2 sequence (whole entry): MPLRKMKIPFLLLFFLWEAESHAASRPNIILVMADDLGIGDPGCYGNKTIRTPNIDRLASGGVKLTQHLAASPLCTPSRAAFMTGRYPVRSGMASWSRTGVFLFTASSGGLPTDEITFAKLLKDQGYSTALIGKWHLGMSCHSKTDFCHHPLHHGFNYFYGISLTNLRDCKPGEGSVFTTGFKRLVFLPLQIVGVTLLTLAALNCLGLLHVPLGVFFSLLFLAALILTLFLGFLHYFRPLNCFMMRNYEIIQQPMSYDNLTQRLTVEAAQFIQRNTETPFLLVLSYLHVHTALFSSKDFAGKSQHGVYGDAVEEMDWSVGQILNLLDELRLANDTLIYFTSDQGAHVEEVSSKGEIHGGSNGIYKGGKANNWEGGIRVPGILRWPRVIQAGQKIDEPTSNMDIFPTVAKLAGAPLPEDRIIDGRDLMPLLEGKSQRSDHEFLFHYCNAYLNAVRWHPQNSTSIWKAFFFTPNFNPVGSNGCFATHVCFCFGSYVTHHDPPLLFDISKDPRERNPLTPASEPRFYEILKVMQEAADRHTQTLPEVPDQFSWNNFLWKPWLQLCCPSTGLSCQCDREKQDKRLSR
As to the kind of experiment: Inhibition of STS in human T47D cells assessed as [3H]-E1S level at 200 nM after 48 hrs by HPLC based radio-detection method. It counts as cell-based. On the set-up: scale not given: the % may be the effect or the level left.

Series [4] addresses T1, 17-beta-hydroxysteroid dehydrogenase type 1 (Homo sapiens). Description: Inhibition of 17beta-HSD1 in human T47D cells assessed as [3H]-E1 level at 200 nM after 48 hrs by HPLC based radio-detection method (reference value: 0.9%). Details: scale not given: the % may be the effect or the level left. It counts as cell-based.
The target is the same in series [5]. As to the kind of experiment: Inhibition of 17beta-HSD1 in human T47D cells assessed as [3H]-E2 level at 200 nM after 48 hrs by HPLC based radio-detection method (reference value: 95.2%). It counts as cell-based. Details: scale not given: the % may be the effect or the level left.
Series [6] shares this target. Description: Inhibition of human placental cytosolic 17beta-HSD1 at 1 uM using [3H]-E1/E1 substrate and NADH after 10 mins by HPLC based radio-detection method. The gist of the method:
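Enzyme from the cytosolic fraction of human placenta, incubated with radiolabelled estrone as substrate. Values are the mean of at least two independent experiments, each run in duplicate, with standard deviation under 15%.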

In series [7] the target is T3, 17beta-HSD2 (17-beta-hydroxysteroid dehydrogenase type 2) (Homo sapiens, UniProt P37059).
T3 sequence (P37059 whole entry): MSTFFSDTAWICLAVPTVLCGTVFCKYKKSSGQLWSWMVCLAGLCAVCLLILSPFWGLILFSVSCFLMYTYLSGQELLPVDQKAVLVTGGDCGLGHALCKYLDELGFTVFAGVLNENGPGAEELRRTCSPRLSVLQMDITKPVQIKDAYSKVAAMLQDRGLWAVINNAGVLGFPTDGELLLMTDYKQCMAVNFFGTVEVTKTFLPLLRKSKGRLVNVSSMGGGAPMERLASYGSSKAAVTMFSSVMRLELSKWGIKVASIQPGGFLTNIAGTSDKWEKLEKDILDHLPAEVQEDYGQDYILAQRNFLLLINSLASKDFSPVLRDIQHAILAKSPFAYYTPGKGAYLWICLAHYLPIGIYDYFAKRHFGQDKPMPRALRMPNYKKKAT
Description: Inhibition of human placental microsomal 17beta-HSD2 at 1 uM using [3H]-E2/E2 substrate and NAD+ after 20 mins by HPLC based radio-detection method. The conditions noted are these: human placental microsomal 17beta-HSD2, probe [3H]-E2/E2.

Regarding `NS(=O)(=O)Oc1ccc2c3c(c(=O)oc2c1)CCCCC3` [IROSUSTAT], the inhibition in series [1] was below 5%; in series [6] it was below 10%. Moreover, the Activity in series [2] amounted to 200%; in series [3], 50%; in series [4], 0.8%; in series [5] it was 49.2%. Further, the inhibition at 20 min, 1 µM in series [7] was below 10%.
